Holding throughout (format): functional
The test system of experiment [1] is Cryptococcus neoformans. Briefly: Antifungal activity against Cryptococcus neoformans after 72 hrs. Summed up: (§1)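 Broth serial-dilution MIC in 96-well plates per NCCLS recommendations. Medium: RPMI 1640 buffered with 0.165 M MOPS. Strains were from ATCC or clinical isolates. Compounds were dissolved in DMSO and serially diluted in growth medium. Yeasts were incubated at 35 °C, read at 24 h for Candida and 72 h for C. neoformans. MIC is the lowest concentration giving ≥80% growth inhibition versus control (turbidity).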

In experiment [2] the test system is Candida parapsilosis. The experiment is described as follows: Antifungal activity against Candida parapsilosis after 24 hrs. Particulars: Lodderomyces parapsilosis. The method in brief: as §1
Experiment [3] concerns Candida albicans. Briefly: Antifungal activity against Candida albicans after 24 hrs. Summed up: as §1
For experiment [4], the system named is Aspergillus fumigatus. Briefly: Antifungal activity against Aspergillus fumigatus after 7 days. Particulars: 168 h. Summed up:
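Filamentous-fungus MIC was determined by serial dilution in 96-well plates per NCCLS, using RPMI 1640 buffered with 0.165 M MOPS. Strains were ATCC or clinical isolates. Compounds in DMSO were diluted in growth medium. Growth was read at 7 days. MIC is the lowest concentration producing ≥80% inhibition of turbidity compared with control.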

Experiment [5] has as its system Microsporum canis. Briefly: Antifungal activity against Microsporum canis after 7 days. Particulars: 168 h. Summed up: (§2)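 Dermatophytes were tested by NCCLS-based broth serial dilution in 96-well plates. Medium: RPMI 1640 with 0.165 M MOPS. Isolates were from ATCC or clinical sources. Compounds in DMSO were serially diluted in medium. Incubation was at 28 °C with the read at 7 days. MIC is the lowest concentration giving ≥80% turbidity reduction relative to the growth control.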

The test system of experiment [6] is Trichophyton rubrum. Briefly: Antifungal activity against Trichophyton rubrum after 7 days. Particulars: 168 h. Summed up: as §2

The term MIC80 denotes an inhibitory concentration at the 80% level, which refers to growth in some studies and to a panel of isolates in others. Read a low MIC80 as higher susceptibility.

≈ marks a conversion by molar mass, not a printed value.

As to `CCCCCCCCCCN1CCc2cc(O)c(O)cc2C1`, the MIC80 in experiment [1] is 3.12 µg/mL (≈ 10.2 µM); in experiment [2] it was 12.5 µg/mL (≈ 40.9 µM); in experiment [3], 100 µg/mL (≈ 327 µM); in experiment [4], 50 µg/mL (≈ 164 µM); in experiment [5], 12.5 µg/mL (≈ 40.9 µM); in experiment [6] it was 3.12 µg/mL (≈ 10.2 µM).

As to `CCCCCCCCCCCCN1CCc2cc(O)c(O)cc2C1`, the MIC80 is 6.25 µg/mL (≈ 18.7 µM) in experiment [1]; 50 µg/mL (≈ 150 µM) in experiment [2]; 50 µg/mL (≈ 150 µM) in experiment [3]; 50 µg/mL (≈ 150 µM) in experiment [4]; 12.5 µg/mL (≈ 37.5 µM) in experiment [5]; 12.5 µg/mL (≈ 37.5 µM) in experiment [6].

With `CCCCCCCCCCCCCCCCN1CCc2cc(O)c(O)cc2C1`, the MIC80 is 100 µg/mL (≈ 257 µM) in experiment [1]; 100 µg/mL (≈ 257 µM) in experiment [2]; more than 200 µg/mL in experiment [3]; 200 µg/mL (≈ 513 µM) in experiment [4]; more than 200 µg/mL in experiment [5]; 200 µg/mL (≈ 513 µM) in experiment [6].

In the case of `CCCCCCCCN1CCc2cc(O)c(O)cc2C1`, the MIC80 in experiment [1] is 100 µg/mL (≈ 360 µM); in experiment [2], 100 µg/mL (≈ 360 µM); in experiment [3] it was more than 200 µg/mL; in experiment [4] it was more than 200 µg/mL; in experiment [5], 50 µg/mL (≈ 180 µM); in experiment [6] it was 50 µg/mL (≈ 180 µM).

Regarding `CCCCCCN1CCc2cc(O)c(O)cc2C1`, the MIC80 in experiment [1] was 100 µg/mL (≈ 401 µM); in experiment [2] it was 100 µg/mL (≈ 401 µM); in experiment [3] it was more than 200 µg/mL; in experiment [4] it was more than 200 µg/mL; in experiment [5] it was more than 200 µg/mL; in experiment [6] it was more than 200 µg/mL.

As for `CCCCCN1CCc2cc(O)c(O)cc2C1`, the MIC80 is 100 µg/mL (≈ 425 µM) in experiment [1]; 100 µg/mL (≈ 425 µM) in experiment [2]; more than 200 µg/mL in experiment [3]; more than 200 µg/mL in experiment [4]; more than 200 µg/mL in experiment [5]; more than 200 µg/mL in experiment [6].

For `CCCCCCCN1CCc2cc(O)c(O)cc2C1`, the MIC80 in experiment [1] was 100 µg/mL (≈ 380 µM); in experiment [2], 100 µg/mL (≈ 380 µM); in experiment [3] it was more than 200 µg/mL; in experiment [4] it was more than 200 µg/mL; in experiment [5] it was more than 200 µg/mL; in experiment [6] it was more than 200 µg/mL.

As to `CCCCCCCCCCCCCCN1CCc2cc(O)c(O)cc2C1`, the MIC80 in experiment [1] is 6.25 µg/mL (≈ 17.3 µM); in experiment [2], 50 µg/mL (≈ 138 µM); in experiment [3] it was 50 µg/mL (≈ 138 µM); in experiment [4] it was more than 200 µg/mL; in experiment [5] it was 12.5 µg/mL (≈ 34.6 µM); in experiment [6], 25 µg/mL (≈ 69.1 µM).

As for `CCCCCCCCCN1CCc2cc(O)c(O)cc2C1`, the MIC80 stood at 25 µg/mL (≈ 85.8 µM) in experiment [1]; 25 µg/mL (≈ 85.8 µM) in experiment [2]; 200 µg/mL (≈ 686 µM) in experiment [3]; 200 µg/mL (≈ 686 µM) in experiment [4]; 50 µg/mL (≈ 172 µM) in experiment [5]; 12.5 µg/mL (≈ 42.9 µM) in experiment [6].

Turning to `OC(Cn1cncn1)(Cn1cncn1)c1ccc(F)cc1F` [FLUCONAZOLE], the MIC80 in experiment [1] was 6.25 µg/mL (≈ 20.4 µM); in experiment [2], 50 µg/mL (≈ 163 µM); in experiment [3], 1.56 µg/mL (≈ 5.1 µM); in experiment [4], more than 200 µg/mL; in experiment [5], 100 µg/mL (≈ 327 µM); in experiment [6], 25 µg/mL (≈ 81.6 µM).

Source of the values: ChEMBL document CHEMBL1137243, “Design, synthesis, and antifungal activities in vitro of novel tetrahydroisoquinoline compounds based on the structure of lanosterol 14alpha-demethylase (CYP51) of fungi” (2006).
